In data set [1] the target is T1, CD209 antigen (Homo sapiens, UniProt Q9NNX6).
T1 sequence (Q9NNX6 whole entry): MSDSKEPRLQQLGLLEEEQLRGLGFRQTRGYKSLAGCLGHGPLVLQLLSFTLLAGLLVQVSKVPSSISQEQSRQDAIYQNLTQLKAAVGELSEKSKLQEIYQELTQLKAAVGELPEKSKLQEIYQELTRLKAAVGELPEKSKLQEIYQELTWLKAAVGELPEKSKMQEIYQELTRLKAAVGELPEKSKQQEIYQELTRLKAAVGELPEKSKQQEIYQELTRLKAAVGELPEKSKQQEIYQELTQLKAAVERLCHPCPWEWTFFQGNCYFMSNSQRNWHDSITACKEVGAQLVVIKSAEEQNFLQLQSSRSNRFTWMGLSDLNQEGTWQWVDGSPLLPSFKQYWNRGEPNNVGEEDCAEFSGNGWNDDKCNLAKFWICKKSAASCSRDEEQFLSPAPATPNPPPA
Nature of the data set: Displacement of biotinylated HIV1 gp120 from DC-SIGN receptor carbohydrate recognition domain (unknown origin) after 2 hrs by solid-phase competitive displacement assay.

Data set [2] addresses T1, CD209 antigen. As to the kind of experiment: Antagonist activity at DC-SIGN receptor (unknown origin) assessed as inhibition of mannosylated BSA binding by SPR assay.
Data set [3] in a line: Cytotoxicity against human DC at 50 uM after 24 hrs by propidium iodide staining-based flow cytometry. A digest of the protocol: (§1)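 Immature DCs, seeded after 5 days of culture at 0.5 × 10⁶ cells/ml, were treated with compounds at 50, 100 and 250 for 24 h. Cells were then harvested, stained with propidium iodide for 15 min and analysed by flow cytometry. The percentage of PI-positive cells was taken as the percentage of dead cells.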

Data set [4] in a line: Cytotoxicity against human DC at 250 uM after 24 hrs by propidium iodide staining-based flow cytometry. A digest of the protocol:
as §1

Data set [5] in a line: Cytotoxicity against human DC at 250 uM after 24 hrs by propidium iodide staining-based flow cytometry.
The nature of data set [6]: Cytotoxicity against human DC at 100 uM after 24 hrs by propidium iodide staining-based flow cytometry. A digest of the protocol:
as §1

In data set [7] the target is T1, CD209 antigen. As to the kind of experiment: Displacement of [125I]-Man30-BSA from DC-SIGN receptor carbohydrate recognition domain (unknown origin) after 2 hrs by gamma-counting analysis.

Molecules are shown by their SMILES.

Consider `COC(=O)[C@H]1C[C@H](OCCN=[N+]=[N-])[C@@H](O[C@H]2O[C@H](CO)[C@@H](O)[C@H](O)[C@@H]2O)C[C@@H]1C(=O)OC`, for which the figures for the concentration for half-maximal inhibition (IC50) in data set [1] and in data set [2] were 2760 µM and 1020 µM, respectively.
Consider `[N-]=[N+]=NCCO[C@H]1C[C@H](C(=O)NCc2ccc(CO)cc2)[C@@H](C(=O)NCc2ccc(CO)cc2)C[C@@H]1O[C@H]1O[C@H](CO)[C@@H](O)[C@H](O)[C@@H]1O`, for which the IC50 in data set [1] amounted to 420 µM; in data set [2] it was 325 µM.
In the case of `N#Cc1ccc(C(=O)NCC(CNC(=O)c2ccc(C#N)cc2)O[C@H]2O[C@H](CO)[C@@H](O)[C@H](O)[C@@H]2O)cc1`, the Activity result in data set [3] was “Non-toxic”.
For `O=C(NCC(CNC(=O)c1ccc2ccccc2c1)O[C@H]1O[C@H](CO)[C@@H](O)[C@H](O)[C@@H]1O)c1ccc2ccccc2c1`, the Activity result in data set [4] was “Toxic”; in data set [3], “Non-toxic”; in data set [5], “Toxic”.
Consider `OC[C@H]1O[C@H](OC(COc2cccc3ccccc23)COc2cccc3ccccc23)[C@@H](O)[C@@H](O)[C@@H]1O`, for which the Activity entry is “Toxic” in data set [4], “Toxic” in data set [6], “Non-toxic” in data set [3] and “Toxic” in data set [5].
Consider `COc1ccc2ccc(OCC(COc3ccc4ccc(OC)cc4c3)O[C@H]3O[C@H](CO)[C@@H](O)[C@H](O)[C@@H]3O)cc2c1`, for which the Activity entry in data set [4] was “Toxic”; in data set [6] it was “Toxic”; in data set [3] it was “Non-toxic”; in data set [5], “Toxic”.
As for `COc1ccc(OCC(CO[C@H]2O[C@H](CO)[C@@H](O)[C@H](O)[C@@H]2O)Oc2ccc(OC)cc2)cc1` (mixture of isomers), the Activity entry in data set [3] is recorded as “Non-toxic”.
Regarding `OC[C@H]1O[C@H](OCC(COc2ccc3ccccc3c2)Oc2ccc3ccccc3c2)[C@@H](O)[C@@H](O)[C@@H]1O` (mixture of isomers), the Activity result in data set [4] was “Toxic”; in data set [3] it was “Non-toxic”; in data set [5], “Toxic”.
As for `OC[C@H]1OC(O)[C@@H](O)[C@@H](O)[C@@H]1O` (stereo partly drawn) [D-MANNOSE], affinity in data set [7] was put at a Ki of 13100 µM.
As for `C[C@H](O)[C@@H](O)[C@@H](O)[C@H](O)C=O` [L-FUCOSE], the Ki in data set [7] stood at 6700 µM. For the same molecule, the IC50 in data set [1] was 2950 µM.
